How the values were obtained:
Format in all cases: cell-based
Raji [1] = experiment: Inhibition of 12-O-tetradecanoylphorbol-13-acetate-induced EBV-early antigen activation in human Raji cells at 1000 molar ratio relative to TPA; set-up: scale not given: the % may be the effect or the level left; details: human gammaherpesvirus 4
Method in brief: (§1)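 Raji cells (virus nonproducer, 1×10^6/mL) were cultured 48 h at 37 °C in 1 mL medium with n-butyric acid (4 mmol), TPA inducer (32 pmol = 20 ng in DMSO) and compound in DMSO. Dose is the mol ratio to TPA. EA-positive cells on smears were found by indirect immunofluorescence using NPC patient serum. Triplicate assays; induction is given relative to the butyric acid + TPA control (100%).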

Raji [2] = experiment: Inhibition of 12-O-tetradecanoylphorbol-13-acetate-induced EBV-early antigen activation in human Raji cells at 500 molar ratio relative to TPA; set-up: scale not given: the % may be the effect or the level left; details: human gammaherpesvirus 4; method in brief: as §1
Raji [3] = experiment: Inhibition of 12-O-tetradecanoylphorbol-13-acetate-induced EBV-early antigen activation in human Raji cells at 100 molar ratio relative to TPA; set-up: scale not given: the % may be the effect or the level left; details: human gammaherpesvirus 4; method in brief: as §1
Raji [4] = experiment: Inhibition of 12-O-tetradecanoylphorbol-13-acetate-induced EBV-early antigen activation in human Raji cells at 10 molar ratio relative to TPA; set-up: scale not given: the % may be the effect or the level left; details: human gammaherpesvirus 4; method in brief: as §1
[5] = Cytotoxicity against human Raji cells assessed as cell viability at 1000 molar ratio by Trypan blue method; details: read-out: Activity
Method in brief: (§2)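 Raji cells (1×10^6/mL) given n-butyric acid (4 mmol), TPA (32 pmol = 20 ng per mL, in DMSO) and test compound in DMSO, then held at 37 °C for 48 h. Dose is the mol ratio of compound to TPA. Viability of the treated cells was scored by Trypan Blue staining.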

[6] = Cytotoxicity against human Raji cells assessed as cell viability at 500 molar ratio by Trypan blue method; details: read-out: Activity; method in brief: as §2
[7] = Cytotoxicity against human Raji cells assessed as cell viability at 100 molar ratio by Trypan blue method; details: read-out: Activity; method in brief: as §2
[8] = Cytotoxicity against human Raji cells assessed as cell viability at 10 molar ratio by Trypan blue method; details: read-out: Activity; method in brief: as §2

Compound | Activity (Raji [1]) [%] | Activity (Raji [2]) [%] | Activity (Raji [3]) [%] | Activity (Raji [4]) [%] | viability at 1000 molar ratio [5] [%] | viability at 500 molar ratio [6] [%] | viability at 100 molar ratio [7] [%] | viability at 10 molar ratio [8] [%]
CC[C@H](CC[C@@H](C)[C@H]1CC[C@H]2[C@@H]3C(=O)C=C4C[C@@H](O)CC[C@]4(C)[C@H]3CC[C@]12C)C(C)C | 11.5 | 42.8 | 71.5 | 100 | 60 | > 80 | > 80 | > 80
Oc1cc(O)c2c(c1)O[C@@H](c1ccc(O)c(O)c1)[C@H](O)C2 [(-)-CATECHIN] | 11.3 | 41.3 | 75.8 | 100 | 70 | > 80 | > 80 | > 80
O=C(/C=C/c1ccc(O)cc1)OC[C@H]1O[C@@](COC(=O)/C=C/c2ccc(O)cc2)(O[C@H]2O[C@H](CO)[C@@H](O)[C@H](O)[C@H]2O)[C@@H](OC(=O)/C=C/c2ccc(O)cc2)[C@@H]1O [HYDROPIPEROSIDE] | 10.6 | 39.6 | 71.5 | 100 | 70 | > 80 | > 80 | > 80
COc1cc(/C=C/C(=O)OC[C@H]2O[C@H](O[C@]3(COC(=O)/C=C/c4ccc(O)c(OC)c4)O[C@H](COC(=O)/C=C/c4ccc(O)cc4)[C@@H](O)[C@@H]3OC(=O)/C=C/c3ccc(O)cc3)[C@H](O)[C@@H](O)[C@@H]2O)ccc1O [LAPATHOSIDE A] | 10 | 37.2 | 70.9 | 95 | 70 | > 80 | > 80 | > 80
COc1cc(/C=C/C(=O)OC[C@H]2O[C@@](COC(=O)/C=C/c3ccc(O)c(OC)c3)(O[C@H]3O[C@H](COC(=O)/C=C/c4ccc(O)c(OC)c4)[C@@H](O)[C@H](O)[C@H]3O)[C@@H](OC(=O)/C=C/c3ccc(O)cc3)[C@@H]2O)ccc1O [LAPATHOSIDE B] | 26.8 | 51.6 | 77.9 | 100 | 60 | > 80 | > 80 | > 80
COc1cc(/C=C/C(=O)OC[C@H]2O[C@H](O[C@]3(CO)O[C@H](COC(=O)/C=C/c4ccc(O)cc4)[C@@H](O)[C@@H]3OC(=O)/C=C/c3ccc(O)cc3)[C@H](O)[C@@H](O)[C@@H]2O)ccc1O [LAPATHOSIDE C] | 33.6 | 59 | 83.5 | 100 | 70 | > 80 | > 80 | > 80
O=C(/C=C/c1ccc(O)cc1)OC[C@H]1O[C@@](CO)(O[C@H]2O[C@H](CO)[C@@H](O)[C@H](O)[C@H]2O)[C@@H](OC(=O)/C=C/c2ccc(O)cc2)[C@@H]1O [LAPATHOSIDE D] | 10.5 | 38.3 | 71.4 | 100 | 70 | > 80 | > 80 | > 80
COC(=O)/C=C/c1ccc(O)cc1 [METHYL P-HYDROXYCINNAMATE] | 15.7 | 42.6 | 77.5 | 100 | 70 | > 80 | > 80 | > 80
CC[C@H](CC[C@@H](C)[C@H]1CC[C@H]2[C@@H]3CC=C4C[C@@H](O[C@@H]5O[C@H](CO)[C@@H](O)[C@H](O)[C@H]5O)CC[C@]4(C)[C@H]3CC[C@]12C)C(C)C [SITOGLUSIDE] | 14.8 | 45.7 | 73.9 | 100 | 60 | > 80 | > 80 | > 80
COc1cc(/C=C/C(=O)OC[C@H]2O[C@H](O[C@]3(COC(=O)/C=C/c4ccc(O)cc4)O[C@H](COC(=O)/C=C/c4ccc(O)cc4)[C@@H](O)[C@@H]3OC(=O)/C=C/c3ccc(O)cc3)[C@H](O)[C@@H](O)[C@@H]2O)ccc1O [VANICOSIDE B] | 11.8 | 40.9 | 70 | 100 | 70 | > 80 | > 80 | > 80
